Data taken from ChEMBL document CHEMBL1806376, “Synthesis and biological properties of macrolactam analogs of the natural product macrolide (-)-A26771B” (2011).
In brackets after ≈: the same amount, converted by molar mass.

What was measured:
Assay type in all cases: functional
Haemophilus influenzae [1] = assay: Antibacterial activity against Haemophilus influenzae ATCC 31517 by broth microdilution method; conditions: Haemophilus influenzae, ATCC 31517; read-out: MIC
In short: (§1)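 MIC values determined by broth microdilution following the CLSI method.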

Enterococcus faecalis = assay: Antibacterial activity against Enterococcus faecalis ATCC 29212 by broth microdilution method; in short: as §1
Streptococcus pneumoniae [2] = assay: Antibacterial activity against Streptococcus pneumoniae ATCC 49619 by broth microdilution method; conditions: Streptococcus pneumoniae, ATCC 49619; read-out: MIC; in short: as §1
Staphylococcus aureus [3] = assay: Antibacterial activity against Staphylococcus aureus ATCC 13709 by broth microdilution method; conditions: Staphylococcus aureus, ATCC 13709; read-out: MIC; in short: as §1
Staphylococcus aureus [4] = assay: Antibacterial activity against methicillin-resistant Staphylococcus aureus Sa2 by broth microdilution method; conditions: Staphylococcus aureus, Sa2; read-out: MIC
In short: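 Broth microdilution run according to the CLSI method.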

Staphylococcus aureus [5] = assay: Antibacterial activity against Staphylococcus aureus ATCC 25923 by broth microdilution method in presence of 10% human serum; conditions: Staphylococcus aureus, ATCC 25923; read-out: MIC
In short: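 MIC determined by broth microdilution per the CLSI method, with 10% human serum added to the medium.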

Haemophilus influenzae [6] = assay: Antibacterial activity against efflux knock-out Haemophilus influenzae LS2 by broth microdilution method; conditions: Haemophilus influenzae, LS2; read-out: MIC; in short: as §1
Pseudomonas aeruginosa = assay: Antibacterial activity against Pseudomonas aeruginosa ATCC 27853 by broth dilution method; in short: as §1
Escherichia coli = assay: Antibacterial activity against Escherichia coli ATCC 25922 by broth microdilution method; in short: as §1
Enterococcus faecium = assay: Antibacterial activity against Enterococcus faecium 1 by broth microdilution method; in short: as §1
Staphylococcus aureus [7] = assay: Antibacterial activity against Staphylococcus aureus ATCC 25923 by broth microdilution method; conditions: Staphylococcus aureus, ATCC 25923; read-out: MIC; in short: as §1
Streptococcus pneumoniae [8] = assay: Antibacterial activity against Streptococcus pneumoniae Pen9 IV381-221 by broth microdilution method; conditions: Streptococcus pneumoniae, Pen9 IV381-221; read-out: MIC; in short: as §1
Staphylococcus aureus [9] = assay: Antibacterial activity against Staphylococcus aureus oxford by broth microdilution method; conditions: Staphylococcus aureus, oxford; read-out: MIC; in short: as §1
[10] = Enterococcus faecalis, ATCC 29212, read-out: MIC
[11] = Enterococcus faecium, 1, read-out: MIC

Structure (SMILES)	MIC (Haemophilus influenzae [1]) [µg/mL]	MIC (Enterococcus faecalis; [10]) [µg/mL]	MIC (Streptococcus pneumoniae [2]) [µg/mL]	MIC (Staphylococcus aureus [3]) [µg/mL]	MIC (Staphylococcus aureus [4]) [µg/mL]	MIC (Staphylococcus aureus [5]) [µg/mL]	MIC (Haemophilus influenzae [6]) [µg/mL]	MIC (Pseudomonas aeruginosa) [µg/mL]	MIC (Escherichia coli) [µg/mL]	MIC (Enterococcus faecium; [11]) [µg/mL]	MIC (Staphylococcus aureus [7]) [µg/mL]	MIC (Streptococcus pneumoniae [8]) [µg/mL]	MIC (Staphylococcus aureus [9]) [µg/mL]	MIC (Enterococcus faecalis) [µg/mL]	MIC (Enterococcus faecium) [µg/mL]
Cc1nc2c([nH]1)CCCCCCCCC[C@@H](C)OC(=O)/C=C/2	> 64	32 (≈ 105 µM)	16 (≈ 52.6 µM)	32 (≈ 105 µM)	32 (≈ 105 µM)	> 64	16 (≈ 52.6 µM)	> 64	> 64	16 (≈ 52.6 µM)	32 (≈ 105 µM)	8 (≈ 26.3 µM)	32 (≈ 105 µM)		
C[C@@H]1CCCCCCCCC[C@H](OC(=O)CCC(=O)O)C(=O)/C=C/C(=O)O1	> 32	16 (≈ 41.8 µM)	16 (≈ 41.8 µM)	2 (≈ 5.23 µM)	2 (≈ 5.23 µM)	> 32	16 (≈ 41.8 µM)	> 32	> 32	4 (≈ 10.5 µM)	4 (≈ 10.5 µM)	8 (≈ 20.9 µM)	2 (≈ 5.23 µM)		
CO[C@H]1CCCCCCCCC[C@@H](C)OC(=O)C2CC2C1=O (mixture of isomers)	> 64	> 64	> 64	> 64	> 64	> 64	> 64	> 64	> 64	> 64	> 64	> 64	> 64		
COC1CCCCCCCCC[C@@H](C)NC(=O)/C=C/C1=O (single isomer, unassigned; diastereomer 1)	2 (≈ 6.77 µM)		2 (≈ 6.77 µM)	1 (≈ 3.38 µM)	1 (≈ 3.38 µM)	8	0.25 (≈ 0.846 µM)	> 64	> 64		1 (≈ 3.38 µM)	8 (≈ 27.1 µM)	1 (≈ 3.38 µM)	2 (≈ 6.77 µM)	0.5 (≈ 1.69 µM)
C[C@@H]1CCCCCCCCC[C@H](OC(=O)CCC(=O)OC(C)(C)C)C(=O)CC(N2CCN(C)CC2)C(=O)O1 (stereo partly specified)	> 32	4 (≈ 7.42 µM)	4 (≈ 7.42 µM)	2 (≈ 3.71 µM)	2 (≈ 3.71 µM)	> 32		> 32	> 32	4 (≈ 7.42 µM)	4 (≈ 7.42 µM)	2 (≈ 3.71 µM)	2 (≈ 3.71 µM)		
C[C@@H]1CCCCCCCCC[C@H](O)C(=O)/C=C/C(=O)O1	16 (≈ 56.7 µM)	2 (≈ 7.08 µM)	2 (≈ 7.08 µM)	1 (≈ 3.54 µM)	2 (≈ 7.08 µM)	32	1 (≈ 3.54 µM)	> 32	> 32	8 (≈ 28.3 µM)	2 (≈ 7.08 µM)	2 (≈ 7.08 µM)	1 (≈ 3.54 µM)		
C[C@@H]1CCCCCCCCC[C@H](O)C(=O)CC(SCC(F)(F)F)C(=O)O1 (stereo partly specified)	32 (≈ 80.3 µM)	4 (≈ 10 µM)	4 (≈ 10 µM)	1 (≈ 2.51 µM)	1 (≈ 2.51 µM)	32	2 (≈ 5.02 µM)	> 64	> 64	4 (≈ 10 µM)	1 (≈ 2.51 µM)	4 (≈ 10 µM)	1 (≈ 2.51 µM)		
CO[C@H]1CCCCCCCCC[C@@H](C)OC(=O)/C=C/C1=O	32 (≈ 108 µM)	2 (≈ 6.75 µM)	2 (≈ 6.75 µM)	1 (≈ 3.37 µM)	0.5 (≈ 1.69 µM)	16	4 (≈ 13.5 µM)	> 64	> 64	2 (≈ 6.75 µM)	1 (≈ 3.37 µM)	2 (≈ 6.75 µM)	1 (≈ 3.37 µM)		
CO[C@H]1CCCCCCCCC[C@@H](C)OC(=O)C(S(=O)(=O)c2ccccc2)CC1=O (stereo partly specified)	32 (≈ 73 µM)	4 (≈ 9.12 µM)	4 (≈ 9.12 µM)	1 (≈ 2.28 µM)	2 (≈ 4.56 µM)	32	2 (≈ 4.56 µM)	> 64	> 64	4 (≈ 9.12 µM)	1 (≈ 2.28 µM)	2 (≈ 4.56 µM)	1 (≈ 2.28 µM)		
